Measurements as given in ChEMBL document CHEMBL3259576, “Design and Evaluation of ω-Hydroxy Fatty Acids Containing α-GalCer Analogues for CD1d-Mediated NKT Cell Activation” (ACS Med Chem Lett, 2014).
The source made the active and inactive calls.

Tests used:
Mus musculus [1] = species: Mus musculus; assay: Stimulation of mouse CD1d-mediated IL-4 production in mouse splenocytes measured at 32 ng/ml after 72 hrs by ELISA; format: cell-based
Outline: (§1)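 Mouse splenocytes were treated individually with glycolipid and cultured for 72 h. IFN-γ and IL-4 in the culture were then measured. Results are expressed as relative activity, as means ±SD of triplicates, from one representative of two independent experiments.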

Mus musculus [2] = species: Mus musculus; assay: Stimulation of mouse CD1d-mediated IFN-gamma production in C57BL/6 mouse splenocytes measured at 32 ng/ml after 72 hrs by ELISA; format: cell-based; outline: as §1
RBL = assay: Stimulation of mouse CD1d-mediated IL-2 production in DN32.D3 hybridoma cells co-cultured with mouse CD1d transfected RBL cells measured at 32 to 500 ng/ml after 16 hrs by ELISA
Mus musculus [3] = assay: In vivo stimulation of mouse CD1d-mediated peak IFN-gamma production in C57BL/6 mouse serum measured at 0.5 ug, iv after 12 hrs by ELISA; format: functional, organism-based
Mus musculus [4] = assay: In vivo stimulation of mouse CD1d-mediated peak IL4 production in C57BL/6 mouse serum measured at 0.5 ug, iv after 2 hrs by ELISA; format: functional, organism-based

Measured: Activity

CCCCCCCCCCCCCC[C@@H](O)[C@@H](O)[C@H](CO[C@H]1O[C@H](CO)[C@H](O)[C@H](O)[C@H]1O)NC(=O)CCCCCCCCCC
active: Mus musculus [1] | Mus musculus [2] | RBL

CCCCCCCCCCCCCC[C@@H](O)[C@@H](O)[C@H](CO[C@H]1O[C@H](CO)[C@H](O)[C@H](O)[C@H]1O)NC(=O)CCCCCCCCCCO
active: all assays above

CCCCCCCCCCCCCCCCCCCCCCCCCC(=O)N[C@@H](CO[C@H]1O[C@H](CO)[C@H](O)[C@H](O)[C@H]1O)[C@H](O)[C@H](O)CCCCCCCCCCCCCC
active: all assays above

CCCCCCCCCCCCCC[C@@H](O)[C@@H](O)[C@H](CO[C@H]1O[C@H](CO)[C@H](O)[C@H](O)[C@H]1O)NC(=O)CCCCCCCCCCC
active: Mus musculus [1] | Mus musculus [2] | RBL

CCCCCCCCCCCCCC[C@@H](O)[C@@H](O)[C@H](CO[C@H]1O[C@H](CO)[C@H](O)[C@H](O)[C@H]1O)NC(=O)CCCCCCCCCCCO
active: Mus musculus [1] | Mus musculus [2] | RBL

CCCCCCCCCCCCCC[C@@H](O)[C@@H](O)[C@H](CO[C@H]1O[C@H](CO)[C@H](O)[C@H](O)[C@H]1O)NC(=O)CCCCCCCCCCCCCCCO
active: Mus musculus [1] | Mus musculus [2]
